Data as given in ChEMBL document CHEMBL5576155, “Expanding the chemical space of ester of quinoxaline-7-carboxylate 1,4-di-N-oxide derivatives as potential antitubercular agents” (RSC Med Chem, 2024).

Columns and labels:
[1] = system: Mycobacterium tuberculosis; test: Antitubercular activity against Mycobacterium tuberculosis H37Rv assessed as reduction in microbial growth incubated for 10 days under anaerobic condition followed by 28 hrs incubation with aerobic condition further incubated 7 days at 5 % CO2 condition by low-oxygen recovery assay; assay type: functional; details: time 436 hrs
[2] = system: Mycobacterium tuberculosis; test: Antitubercular activity against Mycobacterium tuberculosis H37Rv assessed as reduction in microbial growth by MABA; assay type: functional
How it was run: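 M. tuberculosis H37Rv tested in vitro by modified Alamar blue microplate assay (MABA), with rifampicin and isoniazid as reference drugs. MIC was the lowest drug concentration giving 90% inhibition. Triplicate independent experiments.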

[3] = Selectivity index, ratio of CC50 for cytotoxicity against mouse J774.2 cell to MIC for antibacterial activity against Mycobacterium tuberculosis H37Rv; assay type: toxicity; details: J774.2 cells, read-out: Selectivity Index
How it was run: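 CC50 was measured in murine macrophage J774.2 cells grown in RPMI 1640 with 10% FBS, 1% MEM-NEAA and antibiotic–antifungal mix at 37 °C, 5% CO2. 1 × 10^5 cells per well received serial dilutions in triplicate, with 0.1% DMSO as negative control. Viability was read by MTT. SI is CC50 over the MABA MIC against H37Rv.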

[4] = Cytotoxicity against mouse J774.2 cells assessed as reduction in cell viability by MTT assay; assay type: toxicity, cell-based
How it was run: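 Murine macrophage J774.2 grown in RPMI 1640 with 10% FBS, 1% MEM-NEAA and 100 U mL−1 antibiotic–antifungal, at 37 °C, 5% CO2, humidified. Cells washed and plated at 1 × 10^5 per well. Serial-dilution dose–response run in triplicate, with 0.1% DMSO as negative control. Viability read by MTT colorimetric assay. CC50 derived from the dose–response.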

SMILES | MIC [1] [µM] | MIC [2] [µM] | selectivity ratio [3] | CC50 [4] [µM]
CCOC(=O)c1ccc2c(c1)[n+]([O-])c(C(=O)c1cccs1)c(C(F)(F)F)[n+]2[O-] | 0.51 | 0.24 | – | –
CC(=O)c1c(C(F)(F)F)[n+]([O-])c2ccc(C(=O)OCC(C)C)cc2[n+]1[O-] | 0.94 | 0.7 | 10.2 | 25.4
Cc1ccc(NC(=O)c2c(C)[n+]([O-])c3cc(C(=O)OCC(C)C)ccc3[n+]2[O-])c(C)c1 | > 118 | > 118 | 10.2 | > 200
CCCCOC(=O)c1ccc2c(c1)[n+]([O-])c(C(=O)OCc1ccccc1)c(C)[n+]2[O-] | 1.73 | 0.59 | 10.2 | > 200
CCCCOC(=O)c1ccc2c(c1)[n+]([O-])c(C(=O)OC)c(C)[n+]2[O-] | 5.24 | 0.87 | 10.2 | 46.2
CC(C)OC(=O)c1ccc2c(c1)[n+]([O-])c(C(=O)c1cccs1)c(C(F)(F)F)[n+]2[O-] | 0.54 | 0.19 | – | –
CCCCOC(=O)c1ccc2c(c1)[n+]([O-])c(C(=O)OCC)c(C)[n+]2[O-] | 6.24 | 1.38 | 10.2 | > 200
CCCCOC(=O)c1ccc2c(c1)[n+]([O-])c(C(C)=O)c(C(F)(F)F)[n+]2[O-] | 0.97 | 0.62 | 10.2 | > 200
CCCCOC(=O)c1ccc2c(c1)[n+]([O-])c(C(=O)OCC)c(C(F)(F)F)[n+]2[O-] | 0.87 | 0.57 | 10.2 | > 200
Cc1c(C(=O)Nc2ccccc2)[n+]([O-])c2cc(C(=O)OCC(C)C)ccc2[n+]1[O-] | 2.73 | 2.56 | 10.2 | > 200
CC(C)COC(=O)c1ccc2c(c1)[n+]([O-])c(C(=O)c1ccco1)c(C(F)(F)F)[n+]2[O-] | 1.65 | 0.68 | 10.2 | 81.8
Cc1c(C(=O)c2ccccc2)[n+]([O-])c2cc(C(=O)OCC(C)C)ccc2[n+]1[O-] | 2.68 | 0.95 | 10.2 | 34.2
CCCCOC(=O)c1ccc2c(c1)[n+]([O-])c(C(=O)Nc1ccccc1)c(-c1ccccc1)[n+]2[O-] | 9.74 | 3.3 | 10.2 | 44.1
CC(C)COC(=O)c1ccc2c(c1)[n+]([O-])c(C(=O)c1ccccc1)c(C(F)(F)F)[n+]2[O-] | 0.92 | 0.53 | – | –
CC(C)COC(=O)c1ccc2c(c1)[n+]([O-])c(C(=O)Nc1ccccc1)c(-c1ccccc1)[n+]2[O-] | 1.49 | 0.57 | 10.2 | > 200
CCCCOC(=O)c1ccc2c(c1)[n+]([O-])c(C(=O)c1cccs1)c(C(F)(F)F)[n+]2[O-] | 0.86 | 0.57 | – | –

SMILES | MIC [1] [µM] | MIC [2] [µM] | selectivity ratio [3] | CC50 [4] [µM]
CCCCOC(=O)c1ccc2c(c1)[n+]([O-])c(C(=O)OC(C)(C)C)c(C)[n+]2[O-] | 128 | 14.7 | 10.2 | > 200
CC(C)COC(=O)c1ccc2c(c1)[n+]([O-])c(C(=O)c1cccs1)c(C(F)(F)F)[n+]2[O-] | 0.77 | 0.55 | 10.2 | 43.9
CCCCOC(=O)c1ccc2c(c1)[n+]([O-])c(C(=O)Nc1ccc(Cl)cc1)c(C)[n+]2[O-] | > 117 | > 117 | 10.2 | 50.3
CC(C)COC(=O)c1ccc2c(c1)[n+]([O-])c(C(=O)c1ccc3ccccc3c1)c(C(F)(F)F)[n+]2[O-] | 2.33 | 1.38 | – | –
COC(=O)c1c(C)[n+]([O-])c2ccc(C(=O)OCC(C)C)cc2[n+]1[O-] | 2.01 | 0.84 | – | –
CC(=O)c1c(C)[n+]([O-])c2ccc(C(=O)OCC(C)C)cc2[n+]1[O-] | 1.82 | 0.94 | 10.2 | 87.2
CCCCOC(=O)c1ccc2c(c1)[n+]([O-])c(C(=O)c1ccc3ccccc3c1)c(C(F)(F)F)[n+]2[O-] | 3.04 | 1.07 | 10.2 | > 200
CCCCOC(=O)c1ccc2c(c1)[n+]([O-])c(C(=O)c1ccccc1)c(C(F)(F)F)[n+]2[O-] | 0.88 | 0.53 | 10.2 | 48.4
Cc1ccc(NC(=O)c2c(C)[n+]([O-])c3ccc(C(=O)OCC(C)C)cc3[n+]2[O-])c(C)c1 | 12.3 | 19.7 | 10.2 | > 200
Cc1c(C(=O)Nc2ccc(Cl)cc2)[n+]([O-])c2cc(C(=O)OCC(C)C)ccc2[n+]1[O-] | 1.86 | 1.63 | – | –
CCCCOC(=O)c1ccc2c(c1)[n+]([O-])c(C(=O)Nc1ccc(C)cc1C)c(C)[n+]2[O-] | > 118 | > 118 | – | –
CCCCOC(=O)c1ccc2c(c1)[n+]([O-])c(C(C)=O)c(C)[n+]2[O-] | 2.3 | 0.88 | 10.2 | 58.4
CCCCOC(=O)c1ccc2c(c1)[n+]([O-])c(C(=O)c1ccccc1)c(C)[n+]2[O-] | 5.37 | 1.95 | 10.2 | 17.7
NNC(=O)c1ccncc1 [ISONIAZID] | > 933 | 2.92 | – | –
CO[C@H]1/C=C/O[C@@]2(C)Oc3c(C)c(O)c4c(O)c(c(/C=N/N5CCN(C)CC5)c(O)c4c3C2=O)NC(=O)/C(C)=C\C=C\[C@H](C)[C@H](O)[C@@H](C)[C@@H](O)[C@@H](C)[C@H](OC(C)=O)[C@@H]1C [RIFAMPIN] | 0.06 | 0.02 | – | –
